The source of these data is ChEMBL document CHEMBL4732065 (Eur J Med Chem, 2021).

Converted amounts (≈) assume the structure as drawn.

The target of one series is T1, Cytochrome P450 1A2 (Homo sapiens, UniProt P05177).
T1 sequence (P05177 whole entry): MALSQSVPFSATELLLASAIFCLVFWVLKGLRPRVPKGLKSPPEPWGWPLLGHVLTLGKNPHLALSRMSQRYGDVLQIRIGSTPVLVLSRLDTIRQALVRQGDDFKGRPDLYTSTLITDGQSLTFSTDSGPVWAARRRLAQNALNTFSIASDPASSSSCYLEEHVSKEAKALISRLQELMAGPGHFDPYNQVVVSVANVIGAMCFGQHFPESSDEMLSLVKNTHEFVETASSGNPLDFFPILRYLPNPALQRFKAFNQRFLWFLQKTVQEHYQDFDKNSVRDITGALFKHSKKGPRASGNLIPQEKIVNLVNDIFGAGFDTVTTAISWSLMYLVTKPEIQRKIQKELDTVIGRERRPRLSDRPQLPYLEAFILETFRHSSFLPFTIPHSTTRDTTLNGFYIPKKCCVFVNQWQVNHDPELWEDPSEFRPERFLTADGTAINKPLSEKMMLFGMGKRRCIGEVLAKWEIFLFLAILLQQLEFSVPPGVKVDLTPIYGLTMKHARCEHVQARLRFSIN
The experiment in a line: Inhibition of recombinant human CYP1A2 using 7-ethoxyresorufin as substrate after 50 mins in presence of NADP+ by EROD assay.
Conditions: not given
Format: ADME. In outline: (§1)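 Recombinant human CYP1 Supersomes co-expressing P450 reductase; 20 fmol CYP1B1, 10 fmol CYP1A1 or 60 fmol CYP1A2 per well. Incubated at 37 °C (1B1 35 min, 1A1 15 min, 1A2 50 min).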
Usually IC50 stands for the concentration at which inhibition is half-maximal. `COc1ccc(OC)c2c1c(OC)cc1c(=O)cc(-c3cncc(C)c3)oc12`: the IC50 was determined as 161 nM.
The same measure, in the same setting: with `COc1ccc(OC)c2c1c(OC)cc1c(=O)cc(-c3ccc(N)nc3)oc12` the figure was 108 nM; with `COc1ccc(OC)c2c1c(OC)cc1c(=O)cc(-c3cncc(F)c3)oc12`, 141 nM.
On the same count and under the same terms, with `COc1ccc(OC)c2c1c(OC)cc1c(=O)cc(-c3cncc(Br)c3)oc12` the figure was 742 nM; with `COc1ccc(OC)c2c1c(OC)cc1c(=O)cc(-c3ccncc3N)oc12`, above 1000 nM; with `COc1ccc(OC)c2c1c(OC)cc1c(=O)cc(-c3cccc(N)n3)oc12`, above 1000 nM.
On the same count and under the same terms, with `COc1ccc(OC)c2c1c(OC)cc1c(=O)cc(-c3cccc(F)n3)oc12` the figure was 668 nM; with `COc1ccc(OC)c2c1c(OC)cc1c(=O)cc(-c3ccc(O)nc3)oc12`, above 1000 nM.
With `COc1ccc(OC)c2c1c(OC)cc1c(=O)cc(-c3cc(Cl)ccn3)oc12`, the IC50 is above 1000 nM.
Same read-out and setting: with `COc1ccc(OC)c2c1c(OC)cc1c(=O)cc(-c3cscn3)oc12` the figure was 29.2 nM.

For another series, the species on record is Homo sapiens. The experiment in a line: Selectivity index, ratio of IC50 for recombinant human CYP1A1 to IC50 for recombinant human CYP1B1.
Conditions: not given
As for `COc1ccc(OC)c2c1c(OC)cc1c(=O)cc(-c3cncc(C)c3)oc12`, the Ratio IC50 was 5.3.
On the same count and under the same terms, with `COc1ccc(OC)c2c1c(OC)cc1c(=O)cc(-c3ccc(N)nc3)oc12` the figure was 31.4.
On the same count and under the same terms, with `COc1ccc(OC)c2c1c(OC)cc1c(=O)cc(-c3cncc(F)c3)oc12` the figure was 18.1; with `COc1ccc(OC)c2c1c(OC)cc1c(=O)cc(-c3cncc(Br)c3)oc12`, 7.3; with `COc1ccc(OC)c2c1c(OC)cc1c(=O)cc(-c3ccncc3N)oc12`, 1.3.
On to `COc1ccc(OC)c2c1c(OC)cc1c(=O)cc(-c3cccc(N)n3)oc12`, for which the Ratio IC50 was 8.7.
As to `COc1ccc(OC)c2c1c(OC)cc1c(=O)cc(-c3cccc(F)n3)oc12`, the Ratio IC50 was 6.1.
As for `COc1ccc(OC)c2c1c(OC)cc1c(=O)cc(-c3ccc(O)nc3)oc12`, the Ratio IC50 was above 1.5.
The same measure, in the same setting: with `COc1ccc(OC)c2c1c(OC)cc1c(=O)cc(-c3cc(Cl)ccn3)oc12` the figure was 11.8; with `COc1ccc(OC)c2c1c(OC)cc1c(=O)cc(-c3cscn3)oc12`, 1.2.

The next series concerns the target T2, Cytochrome P450 1B1 (Homo sapiens, UniProt Q16678).
T2 sequence (Q16678 whole entry): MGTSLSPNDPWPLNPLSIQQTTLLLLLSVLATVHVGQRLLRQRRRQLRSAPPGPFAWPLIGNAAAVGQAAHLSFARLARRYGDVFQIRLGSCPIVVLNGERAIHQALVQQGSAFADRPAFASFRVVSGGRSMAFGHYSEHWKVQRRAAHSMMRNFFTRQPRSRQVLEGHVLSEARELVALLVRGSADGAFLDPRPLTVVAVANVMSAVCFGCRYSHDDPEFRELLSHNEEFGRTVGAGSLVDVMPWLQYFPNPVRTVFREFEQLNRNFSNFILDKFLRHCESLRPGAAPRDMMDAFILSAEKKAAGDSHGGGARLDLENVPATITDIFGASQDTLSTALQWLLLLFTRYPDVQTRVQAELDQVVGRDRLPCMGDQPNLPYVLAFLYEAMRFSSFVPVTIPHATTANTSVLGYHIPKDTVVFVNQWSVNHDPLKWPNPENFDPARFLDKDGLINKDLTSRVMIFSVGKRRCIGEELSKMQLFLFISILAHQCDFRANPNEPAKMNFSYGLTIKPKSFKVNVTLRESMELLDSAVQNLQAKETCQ
The experiment in a line: Inhibition of recombinant human CYP1B1 using 7-ethoxyresorufin as substrate after 35 mins in presence of NADP+ by EROD assay.
Conditions: not given
In outline:
as §1
On to `COc1ccc(OC)c2c1c(OC)cc1c(=O)cc(-c3cncc(C)c3)oc12`, for which the IC50 is 1.3 nM.
On the same count and under the same terms, with `COc1ccc(OC)c2c1c(OC)cc1c(=O)cc(-c3ccc(N)nc3)oc12` the figure was 0.98 nM.
On the same count and under the same terms, with `COc1ccc(OC)c2c1c(OC)cc1c(=O)cc(-c3cncc(F)c3)oc12` the figure was 0.98 nM; with `COc1ccc(OC)c2c1c(OC)cc1c(=O)cc(-c3cncc(Br)c3)oc12`, 1.1 nM.
`COc1ccc(OC)c2c1c(OC)cc1c(=O)cc(-c3ccncc3N)oc12`: the IC50 is 24.8 nM.
On the same count and under the same terms, with `COc1ccc(OC)c2c1c(OC)cc1c(=O)cc(-c3cccc(N)n3)oc12` the figure was 6.5 nM; with `COc1ccc(OC)c2c1c(OC)cc1c(=O)cc(-c3cccc(F)n3)oc12`, 0.38 nM; with `COc1ccc(OC)c2c1c(OC)cc1c(=O)cc(-c3ccc(O)nc3)oc12`, 658 nM.
The same measure, in the same setting: with `COc1ccc(OC)c2c1c(OC)cc1c(=O)cc(-c3cc(Cl)ccn3)oc12` the figure was 0.84 nM; with `COc1ccc(OC)c2c1c(OC)cc1c(=O)cc(-c3cscn3)oc12`, 2.6 nM.

Test system in another series: not listed separately
The experiment in a line: Water solubility of compound by HPLC analysis. Format: physicochemical.
Conditions: not given
The method in brief:
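Compound stocks at 5 mg/mL in DCM/MeOH were diluted in MeOH to 125–2000 µg/mL (500–5000 µg/mL for the salt form) and run on C18 HPLC with detection at 360 nm for calibration. A 10 µL injection of supersaturated aqueous solution, diluted if needed, was then analysed. Solubility was calculated from the linear regression.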
The term solubility denotes how much of the substance goes into solution per volume. Low readings indicate little dissolved substance, high ones much dissolved substance. Molecule `COc1ccc(OC)c2c1c(OC)cc1c(=O)cc(-c3ccc(N)nc3)oc12` displayed a solubility of 311 µg/mL (≈ 822 µM).

The next series concerns the target T2, Cytochrome P450 1B1. The experiment in a line: Potency index, ratio of IC50 of ANF to IC50 of compound for inhibition of human recombinant CYP1B1. As to conditions: read-out: Ratio IC50.
Regarding `COc1ccc(OC)c2c1c(OC)cc1c(=O)cc(-c3cncc(C)c3)oc12`, the selectivity ratio was 5.
As to `COc1ccc(OC)c2c1c(OC)cc1c(=O)cc(-c3cncc(F)c3)oc12`, the selectivity ratio was 5.
Take `COc1ccc(OC)c2c1c(OC)cc1c(=O)cc(-c3cncc(Br)c3)oc12`: the selectivity ratio came to 5.

The species entered for another series is Homo sapiens. The experiment in a line: Selectivity index, ratio of IC50 for recombinant human CYP1A2 to IC50 for recombinant human CYP1B1.
Conditions: not given
As for `COc1ccc(OC)c2c1c(OC)cc1c(=O)cc(-c3cncc(C)c3)oc12`, the Ratio IC50 came to 124.
As for `COc1ccc(OC)c2c1c(OC)cc1c(=O)cc(-c3ccc(N)nc3)oc12`, the Ratio IC50 worked out at 110.
As to `COc1ccc(OC)c2c1c(OC)cc1c(=O)cc(-c3cncc(F)c3)oc12`, the Ratio IC50 was found to be 144.
Still for that read-out and setting: with `COc1ccc(OC)c2c1c(OC)cc1c(=O)cc(-c3cncc(Br)c3)oc12` the figure was 674.
On the same count and under the same terms, with `COc1ccc(OC)c2c1c(OC)cc1c(=O)cc(-c3ccncc3N)oc12` the figure was above 40.3; with `COc1ccc(OC)c2c1c(OC)cc1c(=O)cc(-c3cccc(N)n3)oc12`, above 154.
The same measure, in the same setting: with `COc1ccc(OC)c2c1c(OC)cc1c(=O)cc(-c3cccc(F)n3)oc12` the figure was 1760; with `COc1ccc(OC)c2c1c(OC)cc1c(=O)cc(-c3ccc(O)nc3)oc12`, above 1.5.
Regarding `COc1ccc(OC)c2c1c(OC)cc1c(=O)cc(-c3cc(Cl)ccn3)oc12`, the Ratio IC50 is above 1190.
On the same count and under the same terms, with `COc1ccc(OC)c2c1c(OC)cc1c(=O)cc(-c3cscn3)oc12` the figure was 11.2.

For another series, the target named is T3, Cytochrome P450 1A1 (Homo sapiens, UniProt P04798).
T3 sequence (P04798 whole entry): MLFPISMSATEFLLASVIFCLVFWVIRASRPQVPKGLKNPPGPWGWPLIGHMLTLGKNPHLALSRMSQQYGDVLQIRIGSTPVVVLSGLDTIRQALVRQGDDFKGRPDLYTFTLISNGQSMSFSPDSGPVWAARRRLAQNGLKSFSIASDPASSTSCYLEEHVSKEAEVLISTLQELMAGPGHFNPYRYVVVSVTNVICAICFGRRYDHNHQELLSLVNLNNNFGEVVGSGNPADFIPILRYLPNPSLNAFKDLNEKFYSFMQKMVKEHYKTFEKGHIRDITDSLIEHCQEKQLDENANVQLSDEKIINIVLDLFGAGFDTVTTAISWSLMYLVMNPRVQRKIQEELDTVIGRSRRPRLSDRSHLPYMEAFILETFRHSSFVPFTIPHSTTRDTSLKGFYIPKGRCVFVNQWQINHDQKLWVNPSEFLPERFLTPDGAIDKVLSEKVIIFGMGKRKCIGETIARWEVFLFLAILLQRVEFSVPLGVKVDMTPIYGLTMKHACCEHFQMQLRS
The experiment in a line: Inhibition of recombinant human CYP1A1 using 7-ethoxyresorufin as substrate after 15 mins in presence of NADP+ by EROD assay.
Conditions: not given
Format: ADME. In outline: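 Recombinant human CYP1 Supersomes co-expressing P450 reductase; 20 fmol CYP1B1, 10 fmol CYP1A1 or 60 fmol CYP1A2 per well. Incubated at 37 °C (1B1 35 min, 1A1 15 min, 1A2 50 min). Stopped with cold methanol; fluorescence read at 544/590 nm; triplicates.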
Turning to `COc1ccc(OC)c2c1c(OC)cc1c(=O)cc(-c3cncc(C)c3)oc12`, the IC50 came to 6.9 nM.
On the same count and under the same terms, with `COc1ccc(OC)c2c1c(OC)cc1c(=O)cc(-c3ccc(N)nc3)oc12` the figure was 30.8 nM; with `COc1ccc(OC)c2c1c(OC)cc1c(=O)cc(-c3cncc(F)c3)oc12`, 17.7 nM.
The same measure, in the same setting: with `COc1ccc(OC)c2c1c(OC)cc1c(=O)cc(-c3cncc(Br)c3)oc12` the figure was 8 nM; with `COc1ccc(OC)c2c1c(OC)cc1c(=O)cc(-c3ccncc3N)oc12`, 31.6 nM; with `COc1ccc(OC)c2c1c(OC)cc1c(=O)cc(-c3cccc(N)n3)oc12`, 56.8 nM.
Still for that read-out and setting: with `COc1ccc(OC)c2c1c(OC)cc1c(=O)cc(-c3cccc(F)n3)oc12` the figure was 2.3 nM.
Consider `COc1ccc(OC)c2c1c(OC)cc1c(=O)cc(-c3ccc(O)nc3)oc12`, for which the IC50 is above 1000 nM.
With `COc1ccc(OC)c2c1c(OC)cc1c(=O)cc(-c3cc(Cl)ccn3)oc12`, the IC50 was 9.9 nM.
As to `COc1ccc(OC)c2c1c(OC)cc1c(=O)cc(-c3cscn3)oc12`, the IC50 is 3.1 nM.
